Measurements taken from article PMC3544189 (ACS medicinal chemistry letters, 2012).
“Also recorded” adds a separate entry of the source.

Legend:
[1] = tested on: chymotrypsin-like activity of human 20S proteasome; format: biochemical; conditions: for Proteasome activation (in words): chymotrypsin-like activity, absence of PA28
In short: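 Without PA28, proteasome was exposed to test compound. Chymotrypsin-like activity was followed by cleavage of the fluorogenic substrate Suc-LLVY-AMC, read in relative fluorescence units against a proteasome-plus-substrate background. EC50 was the concentration raising activity to 50% of its maximum level. Values are mean ± SD of three independent experiments.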

[2] = tested on: PA28-activated proteasome inhibited by Aβ1-42; experiment: Antagonism of Aβ1-42 inhibition of PA28-activated proteasome by compound 2; format: biochemical; conditions: compound 2 at 14, 28, 56 μM; Aβ1-42 10 μg/ml; PA28 1.8 μg/ml
proteasome [3] = conditions: cited from earlier work
[4] = tested on: chymotrypsin-like proteasome activity (20S proteasome + PA28); experiment: Inhibition of chymotrypsin-like proteasome activity in the presence of PA28; format: biochemical, human
In short: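 The proteasome was activated by the cellular activator PA28 and then exposed to test compound. Chymotrypsin-like activity was read by Suc-LLVY-AMC fluorescence, with proteasome plus substrate as background. IC50 was the concentration inhibiting PA28-present chymotrypsin-like activity by 50%. Values are mean ± SD of three independent experiments.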

proteasome [5] = conditions: cited from earlier work; remark: listed apart in the source
proteasome [6] = conditions: cited from earlier work; remark: listed apart in the source
[7] = target: PA28-activated proteasome; experiment: Inhibition of PA28-activated proteasome by Aβ1-42; format: biochemical; conditions: PA28 1.8 μg/ml

| Compound | Proteasome activation (in words) [1] | Proteasome inhibition (in words) [4] | further results |
| --- | --- | --- | --- |
| COC(=O)CC[C@@H](C)[C@H]1CC[C@H]2[C@@H]3CC[C@@H]4C[C@H](OC(=O)CCCCCC(=O)O)CC[C@]4(C)[C@H]3CC[C@]12C [Compound 2, 3α-O-pimeloyl-lithocholic acid methyl ester] | active in proteasome activation | – | Antagonism of Aβ1-42-mediated proteasome inhibition (in words) [2]: antagonized the Aβ1-42-mediated proteasome inhibition in a dose dependent manner; also recorded: potently antagonized; also recorded: completely reverse; Proteasome inhibition in previous study (in words) (proteasome [3]): inactive in proteasome inhibition |
| CCOC(=O)CC[C@@H](C)[C@H]1CC[C@H]2[C@@H]3CC[C@@H]4C[C@H](OC(=O)CCCCCC(=O)O)CC[C@]4(C)[C@H]3CC[C@]12C [Compound 3] | completely abrogated the proteasome activation activity | – | – |
| CNC(=O)CC[C@@H](C)[C@H]1CC[C@H]2[C@@H]3CC[C@@H]4C[C@H](OC(=O)CCCCCC(=O)O)CC[C@]4(C)[C@H]3CC[C@]12C [Compound 4] | completely abrogated the proteasome activation activity | – | – |
| COC(=O)CC[C@@H](C)[C@H]1CC[C@H]2[C@@H]3CC[C@@H]4C[C@@H](OC(=O)CCCCCC(=O)O)CC[C@]4(C)[C@H]3CC[C@]12C [Compound 5] | did not activate the proteasome | inhibited the proteasome | – |
| COC(=O)CC[C@@H](C)[C@H]1CC[C@H]2[C@@H]3CC[C@@H]4C[C@H](NC(=O)CCCCCC(=O)O)CC[C@]4(C)[C@H]3CC[C@]12C [Compound 6] | – | – | Increase of proteasome activation activity relative to compound 2 ([1]; C3 amide versus C3 ester): approximately two-fold |
| COC(=O)CC[C@@H](C)[C@H]1CC[C@H]2[C@@H]3CC[C@@H]4C[C@@H](NC(=O)CCCCCC(=O)O)CC[C@]4(C)[C@H]3CC[C@]12C [Compound 7] | did not activate the proteasome | inhibited the proteasome | – |
| COC(=O)CC[C@@H](C)[C@H]1CC[C@H]2[C@@H]3CC[C@@H]4C[C@@H](N)CC[C@]4(C)[C@H]3CC[C@]12C [Compound 9, 3-β-amino-lithocholic acid methyl ester] | did not activate the proteasome | inhibited the proteasome | – |
| C[C@H](CCC(=O)O)[C@H]1CC[C@H]2[C@@H]3CC[C@@H]4C[C@H](O)CC[C@]4(C)[C@H]3CC[C@]12C [Lithocholic acid, lithocholic acid, reference compound] | did not activate the proteasome | weak proteasome inhibitor | – |
| C/C=C1/[C@H](O[C@@H]2O[C@H](CO)[C@@H](O)[C@H](O)[C@H]2O)OC=C(C(=O)OC)[C@H]1CC(=O)OCCc1ccc(O)c(O)c1 [Oleuropein, reference compound] | did not show any significant activity; also recorded: did not activate the proteasome | – | Proteasome activation over background proteasome activity (proteasome [5]; absence of cellular proteasome activators): approximately 1.5 fold; Concentration reported to enhance proteasome activities in vitro (proteasome [5]): 0.5 µg/mL |
| CCCCCCCCCCCCOS(=O)(=O)[O-].[Na+] [SDS] | – | – | Concentration reported for proteasome activation (proteasome [5]): 0.05% |
| CN(C)c1ccc2nc3ccc(=[N+](C)C)cc-3sc2c1 [methylene blue] | – | – | Enhancement of proteasome activity (in words) (proteasome [6]): slightly enhance proteasome activity |
| Aβ1-42: amyloid beta peptide 1-42, the likely pathogenic form of Aβ | – | – | Inhibition of PA28-activated proteasome (in words) [7]: inhibited the proteasome in a dose dependent manner |
| polylysine | – | – | Concentration reported for proteasome activation (proteasome [5]): 1 mg/mL |
